Among the data in ChEMBL document CHEMBL1759845, “Potent inhibitors of hepatitis C core dimerization as new leads for anti-hepatitis C agents” (Bioorg Med Chem Lett, 2011) are IC50, EC50 and CC50 values, retold here.

As a reminder, the IC50 is the concentration that inhibits the measured activity by half. A word on the EC50: it is the midpoint of the concentration-response curve. The CC50 is the concentration that lowers cell viability or growth by half. Read a high CC50 as lower toxicity to the cells.

SMILES strings stand for the structures.

A short description of data set [1]: Inhibition of Hepatitis C virus core protein dimerization by core dimerization assay. Also on record: species or system Hepacivirus hominis.
The test system of data set [2] is Hepatitis C virus. Put plainly: Antiviral activity against Hepatitis C virus JFH-1 J6 infected in human HuH7.5 cells assessed as inhibition of virus propagation measured after 72 hrs. In kind it is functional, organism-based, Hepacivirus hominis. Particulars: subtype 2a JFH1 J6, Huh-7, 72 h. The method in brief: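 Huh-7.5 hepatoma cells infected with HCV genotype 2a J6/JFH-1 were treated with inhibitor at 0.001–100 µM. […] An NS3/NS4A protease inhibitor served as positive control. Values are means of three experiments.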

The test system of data set [3] is Hepatitis C virus. Description: Antiviral activity against Hepatitis C virus JFH-1 J6 infected in human HuH7.5 cells assessed as inhibition of virus propagation measured after 72 hrs of transfer to fresh media. In kind it is functional, organism-based, Hepacivirus hominis. Particulars: subtype 2a JFH1 J6, Huh-7, 72 h. The method in brief: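 Huh-7.5 hepatoma cells, HCV 2a J6/JFH-1. Virus secreted during the initial 72 hr inhibitor-treated culture (0.001–100 µM) was used to infect fresh cells, which were cultured a second 72 hr (T2). HCV propagation was then assessed, with an NS3/NS4A protease inhibitor as positive control. Values are means of three experiments.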

A short description of data set [4]: Cytotoxicity against human Huh7.5 cells. As to conditions: huh-7. The class given is cell-based. The method in brief:
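Huh-7.5 hepatoma cells; read-out is the 50% cytotoxic concentration (CC50), reported as the mean of three experiments.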

The compound `COC(=O)C1=C(C(=O)OC)[C@@H]2N(CCCCCn3cc(-c4ccc(OC)cc4C)nn3)c3ccccc3[C@@]23CCC(=O)N(Cc2ccccc2)C3=N1` (racemic) gave a half-inhibitory concentration (IC50) in data set [1] of 92 nM. Moreover, the EC50 turned out to be 1400 nM in the data set on Hepatitis C virus [2] and 1100 nM in the data set on Hepatitis C virus [3]. The 50% cytotoxic concentration (CC50) in data set [4] was > 100000 nM.
Turning to `COc1ccc2c(O[C@@H]3C[C@H]4C(=O)N[C@]5(C(=O)O)C[C@H]5/C=C\CCCCC[C@H](NC(=O)OC5CCCC5)C(=O)N4C3)cc(-c3csc(NC(C)C)n3)nc2c1` [CILUPREVIR], the EC50 was 72 nM in the data set on Hepatitis C virus [2] and 71 nM with Hepatitis C virus [3].
Regarding `COC(=O)C1=C(C(=O)OC)[C@@H]2N(CCCCCN3c4ccccc4[C@]45CCC(=O)N(Cc6ccccc6)C4=NC(C(=O)OC)=C(C(=O)OC)[C@H]35)c3ccccc3[C@@]23CCC(=O)N(Cc2ccccc2)C3=N1` (mixture of isomers), in data set [1], the half-maximal inhibitory concentration (IC50) is 720 nM. Besides, the EC50 in the data set on Hepatitis C virus [2] turned out to be 90 nM; in the data set with Hepatitis C virus [3], 29900 nM. Further, the cytotoxic concentration (CC50) in data set [4] was > 36000 nM.
In the case of `COC(=O)C1=C(C(=O)OC)[C@@H]2N(CCOCCN3c4ccccc4[C@]45CCC(=O)N(Cc6ccccc6)C4=NC(C(=O)OC)=C(C(=O)OC)[C@H]35)c3ccccc3[C@@]23CCC(=O)N(Cc2ccccc2)C3=N1`, the IC50 in data set [1] amounted to 98 nM. Further, the EC50 with Hepatitis C virus [2] stood at 480 nM; in the data set with Hepatitis C virus [3], 2500 nM. Further, the 50% cytotoxic concentration (CC50) in data set [4] is > 100000 nM.
The corresponding values for `COC(=O)C1=C(C(=O)OC)[C@@H]2N(CCCN3c4ccccc4[C@]45CCC(=O)N(Cc6ccccc6)C4=NC(C(=O)OC)=C(C(=O)OC)[C@H]35)c3ccccc3[C@@]23CCC(=O)N(Cc2ccccc2)C3=N1` are 2900 nM, 88 nM, 735 nM and > 36000 nM.
As for `COC(=O)C1=C(C(=O)OC)[C@@H]2N(CCCCCn3cc(CNC(C)=O)nn3)c3ccccc3[C@@]23CCC(=O)N(Cc2ccccc2)C3=N1` (racemic), the IC50 in data set [1] came to 341 nM. Besides, the EC50 turned out to be 26200 nM in the data set with Hepatitis C virus [2] and 56200 nM with Hepatitis C virus [3]. It took 150000 nM to reach half-maximal cytotoxicity in data set [4] (CC50).
